From ChEMBL document CHEMBL3763093, “The molecular structure of thio-ether fatty acids influences PPAR-dependent regulation of lipid metabolism” (Bioorg Med Chem, 2016)
Activity calls are given as the source filed them. The rule behind the calls is not given here.

Experiments:
[1] = Effect on fatty acid composition in human myotubes assessed as intracellular PUFA n-9 level at 10 uM after 96 hrs (Rvb= 1.78%); assay type: functional
Summary of the method: (§1)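 Differentiated human myotubes (7 days) treated 96 h with 10 or 30 μM compound or DMSO 0.1% (two controls). Cells washed, harvested, lipids extracted and methylated (methanol, sulfuric acid, 90 °C, 1 h); FA methyl esters quantified by GC with C21:0 internal standard, peaks confirmed by standards and GC/MS; values as mol % of intracellular fatty acids.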

[2] = Effect on fatty acid composition in human myotubes assessed as intracellular MUFA level at 30 uM after 96 hrs (Rvb= 41.04%); assay type: functional; summary of the method: as §1
[3] = Effect on fatty acid composition in human myotubes assessed as intracellular SFA level at 10 uM after 96 hrs (Rvb= 36.16%); assay type: functional; summary of the method: as §1
[4] = Effect on fatty acid composition in human myotubes assessed as intracellular PUFA n-3 level at 10 uM after 96 hrs (Rvb= 7.47%); assay type: functional; summary of the method: as §1
[5] = Effect on total fatty acid level in human myotubes assessed as per mg of protein at 10 to 30 uM; assay type: ADME
[6] = Induction of fatty acid oxidation in human myotubes using [14C]oleic acid as substrate at 30 uM preincubated for 96 hrs followed by substrate addition incubated for 4 hrs by liquid scintillation analysis relative to control; assay type: functional
Summary of the method: (§2)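 Myotubes differentiated 7 days were pretreated 96 h with 10 or 30 μM compound, 10 nM GW501516 or DMSO 0.1%, then given [1-14C]oleic acid (0.5 μCi/mL, 100 μM) in DPBS with HEPES 10 mM and L-carnitine 1 mM, 4 h at 37 °C. Trapped CO2 and cell-associated label counted by scintillation; uptake = CO2 + CA; Bradford protein; % of DMSO basal; n = 8–15.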

Homo sapiens [7] = organism: Homo sapiens; experiment: Effect on intracellular [14C]oleic acid uptake in human myotubes at 10 to 30 uM preincubated for 96 hrs followed by substrate addition incubated for 4 hrs by liquid scintillation analysis; assay type: functional, cell-based; summary of the method: as §2
[8] = biological target: T1, Peroxisome proliferator-activated receptor (Homo sapiens) (UniProt P37231+Q07869+Q03181); experiment: Agonist activity at PPAR in human myotubes assessed as CPT1A mRNA expression at 30 uM after 96 hrs by qPCR analysis relative to control
Summary of the method: (§3)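 Myotubes from satellite cells of abdominal muscle biopsies of healthy donors, differentiated 7 days, then exposed 96 h to test lipids (30 μM) vs DMSO 0.1%. Total RNA isolated (RIN ≥7), reverse transcribed, real-time PCR with gene-specific primers; expression expressed relative to DMSO control.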

[9] = Effect on fatty acid composition in human myotubes assessed as change in intracellular MUFA level at 10 uM after 96 hrs relative to DMSO control; assay type: functional; summary of the method: as §1
[10] = Effect on fatty acid composition in human myotubes assessed as change in intracellular MUFA level at 30 uM after 96 hrs relative to DMSO control; assay type: functional; summary of the method: as §1
[11] = biological target: T1, Peroxisome proliferator-activated receptor (Homo sapiens); experiment: Agonist activity at PPAR in human myotubes assessed as ANGPTL4 mRNA expression at 30 uM after 96 hrs by qPCR analysis relative to control; summary of the method: as §3
[12] = Effect on fatty acid composition in human myotubes assessed as intracellular TTA level at 30 uM after 96 hrs; assay type: functional; summary of the method: as §1
[13] = Effect on fatty acid composition in human myotubes assessed as intracellular PUFA n-3 level at 30 uM after 96 hrs (Rvb= […]); assay type: functional; summary of the method: as §1
[14] = Effect on fatty acid composition in human myotubes assessed as intracellular PUFA n-6 level at 10 uM after 96 hrs (Rvb= 13.41%); assay type: functional; summary of the method: as §1
[15] = Effect on fatty acid composition in human myotubes assessed as intracellular dTTA level at 10 uM after 96 hrs; assay type: functional; summary of the method: as §1
[16] = Effect on protein level in human myotubes at 10 to 30 uM; assay type: ADME
[17] = biological target: T1, Peroxisome proliferator-activated receptor (Homo sapiens); experiment: Agonist activity at PPAR in human myotubes assessed as FABP3 mRNA expression at 30 uM after 96 hrs by qPCR analysis relative to control; summary of the method: as §3
[18] = Effect on fatty acid composition in human myotubes assessed as intracellular SFA level at 30 uM after 96 hrs (Rvb= 36.16%); assay type: functional; summary of the method: as §1
[19] = Effect on fatty acid composition in human myotubes assessed as intracellular TTA level at 10 uM after 96 hrs; assay type: functional; summary of the method: as §1
[20] = Effect on fatty acid composition in human myotubes assessed as intracellular PUFA n-6 level at 30 uM after 96 hrs (Rvb= 13.41%); assay type: functional; summary of the method: as §1
[21] = Effect on fatty acid composition in human myotubes assessed as intracellular PUFA n-9 level at 30 uM after 96 hrs (Rvb= 1.78%); assay type: functional; summary of the method: as §1
[22] = Effect on fatty acid composition in human myotubes assessed as intracellular MUFA level at 10 uM after 96 hrs (Rvb= 41.04%); assay type: functional; summary of the method: as §1
[23] = Effect on fatty acid composition in human myotubes assessed as change in intracellular SFA level at 10 uM after 96 hrs relative to DMSO control; assay type: functional; summary of the method: as §1
[24] = biological target: T1, Peroxisome proliferator-activated receptor (Homo sapiens); experiment: Agonist activity at PPAR in human myotubes assessed as CD36 mRNA expression at 30 uM after 96 hrs by qPCR analysis relative to control; summary of the method: as §3
[25] = Effect on fatty acid composition in human myotubes assessed as change in intracellular SFA level at 30 uM after 96 hrs relative to DMSO control; assay type: functional; summary of the method: as §1
Homo sapiens [26] = organism: Homo sapiens; experiment: Induction of fatty acid oxidation in human myotubes using [14C]oleic acid as substrate preincubated for 96 hrs followed by substrate addition incubated for 4 hrs by liquid scintillation analysis; assay type: functional; summary of the method: as §2
[27] = Effect on fatty acid composition in human myotubes assessed as intracellular dTTA level at 30 uM after 96 hrs; assay type: functional; summary of the method: as §1

**Q.** Which Activity [1] does the source give for `CCCCCCCCCCCCCCSCC(=O)O` [TETRADECYLTHIOACETIC ACID] here?
**A.** 2.2 mol%

**Q.** And the Activity [2]?
**A.** 28.44 mol%

**Q.** And the Activity [3]?
**A.** 26.24 mol%

**Q.** What about the Activity [4] of the same molecule?
**A.** 7.86 mol%

**Q.** What about the Activity [5] of the same molecule?
**A.** Non-toxic

**Q.** What about the “fold change (FC)” value [6] of the same molecule?
**A.** 3

**Q.** And the Activity (Homo sapiens [7])?
**A.** inactive

**Q.** And the fold change (FC) [8]?
**A.** 5

**Q.** What about the Activity [9] of the same molecule?
**A.** -14.6%

**Q.** What about the Activity [10] of the same molecule?
**A.** -30.8%

**Q.** And the fold change (FC) [11]?
**A.** < 20

**Q.** And the Activity [12]?
**A.** 31.81 mol%

**Q.** And the Activity [13]?
**A.** 6.62 mol%

**Q.** And the Activity [14]?
**A.** 14.34 mol%

**Q.** What about the Activity [15] of the same molecule?
**A.** 1.11 mol%

**Q.** And the Activity [16]?
**A.** Non-toxic

**Q.** What about the Activity [17] of the same molecule?
**A.** Active

**Q.** What about the Activity [18] of the same molecule?
**A.** 18.25 mol%

**Q.** And the Activity [19]?
**A.** 13.02 mol%

**Q.** What about the Activity [20] of the same molecule?
**A.** 11.78 mol%

**Q.** What about the Activity [21] of the same molecule?
**A.** 1.73 mol%

**Q.** And the Activity [22]?
**A.** 35.09 mol%

**Q.** What about the Activity [23] of the same molecule?
**A.** -27.2%

**Q.** What about the Activity [24] of the same molecule?
**A.** Active

**Q.** And the Activity [25]?
**A.** -49.4%

**Q.** And the Activity (Homo sapiens [26])?
**A.** Dose-dependent effect

**Q.** What about the Activity [27] of the same molecule?
**A.** 1.28 mol%
